Source: ChEMBL document CHEMBL3352718, “CB2-selective cannabinoid receptor ligands: synthesis, pharmacological evaluation, and molecular modeling investigation of 1,8-Naphthyridin-2(1H)-one-3-carboxamides” (J Med Chem, 2014)
pEC50, pIC50, pKi: −log10 of the molar value.

Legend:
[1] = target: Cannabinoid receptor 1 (Homo sapiens, UniProt P21554); assay: Displacement of [3H]CP-55,940 from human recombinant CB1R expressed in HEK-293 cells after 90 mins by liquid scintillation counting; parameters: species or system HEK293
Sequence of Cannabinoid receptor 1 (P21554 whole entry): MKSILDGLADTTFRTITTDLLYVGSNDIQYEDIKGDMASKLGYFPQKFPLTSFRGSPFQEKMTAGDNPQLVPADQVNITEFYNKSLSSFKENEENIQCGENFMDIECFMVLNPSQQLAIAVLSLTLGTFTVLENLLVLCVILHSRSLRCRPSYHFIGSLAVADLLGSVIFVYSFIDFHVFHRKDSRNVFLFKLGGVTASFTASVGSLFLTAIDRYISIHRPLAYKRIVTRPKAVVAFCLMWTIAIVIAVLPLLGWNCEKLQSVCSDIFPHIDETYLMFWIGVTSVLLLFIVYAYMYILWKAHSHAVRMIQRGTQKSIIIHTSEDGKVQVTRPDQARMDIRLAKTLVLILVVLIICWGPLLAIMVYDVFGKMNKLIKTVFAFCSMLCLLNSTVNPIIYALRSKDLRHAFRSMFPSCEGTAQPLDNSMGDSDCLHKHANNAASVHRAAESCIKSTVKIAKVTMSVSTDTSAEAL

[2] = target: T1, Cannabinoid receptor 2 (Homo sapiens, UniProt P34972); assay: Displacement of [3H]CP-55,940 from human recombinant CB2R expressed in HEK-293 cells after 90 mins by liquid scintillation counting; parameters: species or system HEK293
T1 sequence (P34972 whole entry): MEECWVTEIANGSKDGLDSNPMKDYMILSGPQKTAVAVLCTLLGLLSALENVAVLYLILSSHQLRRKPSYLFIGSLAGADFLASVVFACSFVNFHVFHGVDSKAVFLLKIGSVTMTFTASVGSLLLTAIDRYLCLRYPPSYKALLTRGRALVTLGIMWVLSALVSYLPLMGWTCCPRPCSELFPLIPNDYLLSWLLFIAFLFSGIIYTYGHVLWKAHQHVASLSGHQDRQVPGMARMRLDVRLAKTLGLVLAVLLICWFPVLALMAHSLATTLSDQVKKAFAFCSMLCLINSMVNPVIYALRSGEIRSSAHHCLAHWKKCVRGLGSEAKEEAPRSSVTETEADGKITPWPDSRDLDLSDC

[3] = system: HEK293; assay: Selectivity ratio of Ki for human recombinant CB1R expressed in HEK-293 cells to Ki for human recombinant CB2R expressed in HEK-293 cells; type: cell-based
[4] = target: T1, Cannabinoid receptor 2; assay: Antagonist activity at human recombinant CB2R expressed in U2OS cells assessed as inhibition of WIN-55212-induced beta-arrestin-GFP binding to receptor preincubated for 15 mins by fluorescent microscopy; type: cell-based
Method in brief: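 Same βarr2-GFP redistribution set-up in hCB2R U2OS cells on coverslips. […] Fixed in 4% paraformaldehyde, imaged by fluorescence microscopy. […] Three experiments in duplicate.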

[5] = target: T1, Cannabinoid receptor 2; assay: Antagonist activity at human recombinant CB2R expressed in WIN-55212-stimulated U2OS cells assessed as increase in forskolin-mediated cAMP level after 30 mins by time-resolved fluorescence assay; type: functional, cell-based; settings: for IC50: u2os
[6] = target: T1, Cannabinoid receptor 2; assay: Agonist activity at human recombinant CB2R expressed in U2OS cells assessed as beta-arrestin-GFP binding to receptor […] by fluorescent microscopy; type: cell-based
[7] = target: T1, Cannabinoid receptor 2; assay: Agonist activity at human recombinant CB2R expressed in […] U2OS cells assessed as reduction in forskolin-mediated cAMP level after 30 mins by time-resolved fluorescence assay; type: functional, cell-based
Method in brief: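 hCB2R-expressing U2OS cells in HBSS stimulation buffer with 0.1% BSA, 0.5 mM IBMX and 5 mM HEPES, pH 7.4, at 3000 cells/well. Cells treated with forskolin (10 μM final) and various ligand concentrations for 30 min at room temperature. cAMP measured by LANCE TR-FRET (Eu-cAMP tracer plus ULight antibody, 1 h in the dark, 615/665 nm) against a cAMP standard curve. Three experiments in triplicate.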

Row | SMILES | pKi [1] | pKi [2] | Ratio Ki [3] | also measured
1 | CC1CCC(NC(=O)c2cc3cc(Br)cnc3n(Cc3ccc(F)cc3)c2=O)CC1 (stereo not drawn) | 7.02 | 9.74 | 534 | pIC50 [2]: 9.14; pIC50 [4]: 7.50; IC50 [5]: ND(Insoluble)
2 | CC1CCC(NC(=O)c2cc3cccnc3n(CCCCCCO)c2=O)CC1 (stereo not drawn) | < 5.00 | 7.74 | – | –
3 | C[C@H]1CC[C@H](NC(=O)c2cc3cc(-c4ccco4)cnc3n(Cc3ccc(F)cc3)c2=O)CC1 | < 5.00 | 7.03 | > 106 | –
4 | COc1ccc(-c2cnc3c(c2)cc(C(=O)NC2CCC(C)CC2)c(=O)n3CCN2CCOCC2)cc1 (stereo not drawn) | < 5.00 | 8.83 | – | pIC50 [4]: 7.27; IC50 [5]: ND(Insoluble)
5 | CC1CCC(NC(=O)c2cc3cccnc3n(CCCCF)c2=O)CC1 (stereo not drawn) | 6.00 | 8.87 | 743 | pIC50 [2]: 8.27; pEC50 [6]: 7.66; pEC50 [7]: 7.69
6 | CC1CCC(NC(=O)c2cc3cccnc3n(CCC(=O)O)c2=O)CC1 (stereo not drawn) | < 5.00 | 5.86 | – | –
7 | C[C@H]1CC[C@H](NC(=O)c2cc3cc(Br)cnc3n(Cc3ccc(F)cc3)c2=O)CC1 | 6.78 | 8.95 | 148 | –
8 | CC1CCC(NC(=O)c2cc3cccnc3n(CCCO)c2=O)CC1 (stereo not drawn) | < 5.00 | 6.89 | – | –
9 | CC1CCC(NC(=O)c2cc3cccnc3n(CCCCO)c2=O)CC1 (stereo not drawn) | < 5.00 | 7.27 | – | pIC50 [2]: 6.68; pEC50 [6]: 7.63
10 | C[C@H]1CC[C@@H](NC(=O)c2cc3cc(-c4cccs4)cnc3n(Cc3ccc(F)cc3)c2=O)CC1 | 6.33 | 9.02 | 491 | –
11 | CC1CCC(NC(=O)c2cc3cccnc3n(CCO)c2=O)CC1 (stereo not drawn) | < 5.00 | 5.68 | – | –
12 | C[C@H]1CC[C@H](NC(=O)c2cc3cc(-c4cccs4)cnc3n(Cc3ccc(F)cc3)c2=O)CC1 | 6.37 | 7.18 | 6.5 | –
13 | COc1ccc(-c2cnc3c(c2)cc(C(=O)NC2CCC(C)CC2)c(=O)n3Cc2ccc(F)cc2)cc1 (stereo not drawn) | 5.49 | 8.42 | 851 | –
14 | CC1CCC(NC(=O)c2cc3cc(-c4cccs4)cnc3n(CCN3CCOCC3)c2=O)CC1 (stereo not drawn) | 7.49 | 9.77 | 192 | –
15 | CCOC(=O)CCCn1c(=O)c(C(=O)NC2CCC(C)CC2)cc2cccnc21 (stereo not drawn) | < 5.00 | 7.20 | – | –
16 | CC1CCC(NC(=O)c2cc3cccnc3n(CCCCCCF)c2=O)CC1 (stereo not drawn) | 7.45 | 8.84 | 24.4 | –
17 | CC1CCC(NC(=O)c2cc3cc(Br)cnc3n(CCN3CCOCC3)c2=O)CC1 (stereo not drawn) | 6.12 | 8.90 | 595 | pIC50 [4]: 7.49; pIC50 ([5]; read-out: IC50): 7.22
18 | CC1CCC(NC(=O)c2cc3cc(-c4ccc(F)cc4)cnc3n(Cc3ccc(F)cc3)c2=O)CC1 (stereo not drawn) | < 5.00 | 8.66 | – | –

Row | SMILES | pKi [1] | pKi [2] | Ratio Ki [3] | also measured
19 | CCOC(=O)CCn1c(=O)c(C(=O)NC2CCC(C)CC2)cc2cccnc21 (stereo not drawn) | < 5.00 | 6.75 | – | –
20 | CC1CCC(NC(=O)c2cc3cc(-c4ccco4)cnc3n(CCN3CCOCC3)c2=O)CC1 (stereo not drawn) | 7.28 | 9.46 | 151 | –
21 | CC1CCC(NC(=O)c2cc3cc(-c4ccco4)cnc3n(Cc3ccc(F)cc3)c2=O)CC1 (stereo not drawn) | 5.46 | 9.17 | 5140 | –
22 | CCCC(C)(C)c1ccc2c(c1)OC(C)(C)[C@@H]1CC=C(C)C[C@@H]21 | – | – | 226 | –
23 | C[C@H]1CC[C@@H](NC(=O)c2cc3cc(Br)cnc3n(Cc3ccc(F)cc3)c2=O)CC1 | 6.92 | 9.92 | 1010 | –
24 | CC1CCC(NC(=O)c2cc3cccnc3n(CCCCCO)c2=O)CC1 (stereo not drawn) | < 5.00 | 8.44 | – | –
25 | C[C@H]1CC[C@@H](NC(=O)c2cc3cc(-c4ccco4)cnc3n(Cc3ccc(F)cc3)c2=O)CC1 | 5.39 | 9.57 | 15000 | –
26 | CCCCCn1c(=O)c(C(=O)NC2CCC(C)CC2)cc2cccnc21 (stereo not drawn) | 6.04 | 8.55 | 322 | –
27 | CC1CCC(NC(=O)c2cc3cc(-c4ccc(F)cc4)cnc3n(CCN3CCOCC3)c2=O)CC1 (stereo not drawn) | 7.18 | 9.17 | 98 | –
28 | CCCCn1c(=O)c(C(=O)NC2CCC(C)CC2)cc2cccnc21 (stereo not drawn) | 5.64 | 8.41 | 593 | –
29 | CC1CCC(NC(=O)c2cc3cccnc3n(CCCCCF)c2=O)CC1 (stereo not drawn) | 7.65 | 9.25 | 40.3 | –
30 | CC1CCC(NC(=O)c2cc3cccnc3n(Cc3ccc(F)cc3)c2=O)CC1 (stereo not drawn) | – | – | 222 | pIC50 [2]: 8.86; pEC50 [6]: 7.53; pEC50 [7]: 7.53
31 | CC1CCC(NC(=O)c2cc3cccnc3n(CCCCC(=O)O)c2=O)CC1 (stereo not drawn) | < 5.00 | 5.87 | – | –
32 | COC(=O)CCCCn1c(=O)c(C(=O)NC2CCC(C)CC2)cc2cccnc21 (stereo not drawn) | < 5.00 | 7.57 | – | –
33 | CC1CCC(NC(=O)c2cc3cccnc3n(CCN3CCOCC3)c2=O)CC1 (stereo not drawn) | – | – | 526 | pEC50 [6]: 7.75; pEC50 [7]: 7.55
34 | CC1CCC(NC(=O)c2cc3cccnc3n(CCCC(=O)O)c2=O)CC1 (stereo not drawn) | < 5.00 | 5.61 | – | –
35 | CC1CCC(NC(=O)c2cc3cc(-c4cccs4)cnc3n(Cc3ccc(F)cc3)c2=O)CC1 (stereo not drawn) | 5.48 | 8.73 | 1770 | –
